The values that follow come from ChEMBL document CHEMBL4619772 (J Med Chem, 2020).

Series [1] relates to A549. Kind of series: Inhibition of pseudotyped HIV/MARV GP infected in human A549 cells assessed as reduction in virus entry at 12.5 uM measured after 48 hrs by luciferase reporter gene assay relative to control. It is filed as cell-based. The note with it: Marburgvirus. In outline:
(§1)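 Low-passage A549 cells are infected with HIV-based pseudovirions carrying EBOV or MARV GP and a luciferase reporter, with or without compound at 12.5 μM. […] Toremifene is the positive control.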

Series [2] deals with A549. The series is described as follows: Inhibition of pseudotyped HIV/EBOV GP infected in human A549 cells assessed as reduction in virus entry at 12.5 uM measured after 48 hrs by luciferase reporter gene assay relative to control. Type of series: cell-based. The note with it: Ebolavirus. An outline of the steps:
as §1

A short description of series [3]: Inhibition of pseudotyped HIV/MARV GP infected in human A549 cells assessed as reduction in virus entry measured after 48 hrs by luciferase reporter gene assay. Type of series: cell-based, Marburgvirus. Conditions: Orthomarburgvirus, A549, 48 h.
Series [4] in a line: Inhibition of pseudotyped HIV/EBOV GP infected in human A549 cells assessed as reduction in virus entry measured after 48 hrs by luciferase reporter gene assay. Type of series: cell-based, Ebolavirus. Conditions: Orthoebolavirus, A549, 48 h.
Series [5] can be described thus: Selectivity index, ratio of CC50 for human A549 cells to EC50 for HIV/EBOV-GP infected in human A549 cells. Conditions: read-out: Ratio CC50/EC50. It is filed as toxicity, cell-based. An outline of the steps:
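Ratio CC50/EC50. CC50 is A549 cytotoxicity by CellTiter 96 aqueous nonradioactive cell proliferation assay.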

For the next series, the system named is Marburgvirus. Kind of series: Antiviral activity against Marburg virus Lake Victoria, 2005 Angola infected in human HeLa cells pretreated for 1 hr followed by virus infection measured after 24 hrs by Hoechst staining-based immunofluorescence assay. It is filed as functional, organism-based, Lake Victoria marburgvirus. Conditions: Orthomarburgvirus, Angola2005, HeLa.

The subject of another series is Zaire ebolavirus. The series is described as follows: Antiviral activity against Ebola virus 1976 Mayinga infected in human HeLa cells pretreated for 1 hr followed by virus infection measured after 24 hrs by Hoechst staining-based immunofluorescence assay. Type of series: functional, organism-based.

Regarding `COC(=O)c1ccc2c(c1)CCN2C(=O)c1ccc(CN2CCCCC2)cc1`, the inhibition in the series with A549 [1] was 51.2%; with A549 [2] it was 41.7%.

On to `CC(c1ccc(C(=O)NCC2COC3(CCCCC3)O2)cc1)N1CCCCC1` (configuration not stated), for which the values for the inhibition in the series with A549 [1] and in the series on A549 [2] were 37.2% and 56%, respectively.

As to `COC(=O)c1cccc(NC(=O)c2ccc(CN3CCCCC3)cc2)c1`, the inhibition with A549 [1] and with A549 [2] was 0% throughout.

Regarding `COC(=O)c1ccc2c(c1)CCN2C(=O)c1ccc(CN2CCCCC2)s1`, the results for the inhibition with A549 [1] and in the series on A549 [2] were 0% and 38.9%, respectively.

Take `O=C(Nc1ccc(C(F)(F)F)cc1)c1ccc(CN2CCCCC2)s1`: the half-maximal effective concentration (EC50) came out at 3.65 µM in series [3] and 5.6 µM in series [4]. The inhibition in the series on A549 [1] turned out to be 70%; with A549 [2], 80.2%. Besides, in series [5], the selectivity ratio is 9.

As to `COC(=O)c1ccc(NC(=O)c2ccc(CN3CCOCC3)cc2)cc1`, the inhibition with A549 [1] came out at 68.8%; in the series with A549 [2], 57.2%.

As for `O=C(Nc1ccc(Cl)c(C(F)(F)F)c1)c1ccc(CN2CCCCC2)cc1`, the concentration for a half-maximal effect (EC50) in series [3] is 1.24 µM; in series [4], 1.52 µM. Besides, the inhibition in the series on A549 [1] was 98.2%; in the series on A549 [2], 99.6%. In addition, the selectivity ratio in series [5] stood at 7.

Regarding `CS(=O)(=O)Nc1ccc(NC(=O)c2ccc(CN3CCCCC3)cc2)cc1`, the inhibition with A549 [1] came to 6.81%; in the series on A549 [2], 3.91%.

On to `O=C(c1ccc(CN2CCCCC2)cc1)N1CCc2ccc(Cl)cc21`, for which the results for the EC50 in series [3] and in series [4] were 2.31 µM and 2.22 µM, respectively. The inhibition turned out to be 42.4% in the series with A549 [1] and 81.5% with A549 [2]. Also, the selectivity ratio in series [5] is 14.

As for `O=C(Nc1ccc(C(F)(F)F)cc1)c1ccc(CN2CCCCC2)cc1`, the concentration giving a half-maximal response (EC50) in series [3] stood at 5.7 µM; in series [4], 3.87 µM. Further, the inhibition with A549 [1] was determined as 79.3%; with A549 [2], 89.9%. Moreover, the selectivity ratio in series [5] worked out at 9.

Regarding `CS(=O)(=O)c1ccc(NC(=O)c2ccc(CN3CCCCC3)cc2)cc1`, the results for the inhibition with A549 [1] and with A549 [2] were 17.4% and 0%, respectively.

`CNS(=O)(=O)c1ccc(NC(=O)c2ccc(CN3CCCCC3)cc2)cc1`: the inhibition was determined as 3.3% with A549 [1] and 0% in the series with A549 [2].

With `O=C(NCC1CCC(F)(F)CC1)c1ccc(CN2CCCCC2)cc1`, the figures for the inhibition in the series on A549 [1] and with A549 [2] were 23% and 42.9%, respectively.

`O=C(c1ccc(CN2CCCCC2)cc1)N1CCc2ccc(F)cc21`: the inhibition with A549 [1] was found to be 13.5%; with A549 [2], 20.1%.

Take `CC(c1ccc(C(=O)N2CCc3ccc(C(F)(F)F)cc32)cc1)N1CCCCC1` (configuration not stated): the EC50 in series [3] was 1.73 µM; in series [4], 1.56 µM. The inhibition is 76.9% with A549 [1] and 95.6% in the series on A549 [2]. For the same compound, the selectivity ratio in series [5] is 21.

In the case of `COC(=O)c1ccc(NC(=O)c2ccc(CN3CCN(C)CC3)cc2)cc1`, the values for the inhibition in the series with A549 [1] and in the series with A549 [2] were 30.3% and 29.4%, respectively.

On to `O=C(Nc1ccc(C2CCCCC2)cc1)c1ccc(CN2CCCCC2)cc1`, for which the results for the EC50 in series [3] and in series [4] were 0.96 µM and 0.99 µM, respectively. Moreover, the inhibition in the series with A549 [1] stood at 73.4%; in the series with A549 [2], 98.1%. In addition, the selectivity ratio in series [5] stood at 101.

For `O=C(c1ccc(CN2CCCCC2)cc1)n1ccc2ccc(C(F)(F)F)cc21`, the inhibition in the series with A549 [1] and with A549 [2] was 0% each time.

For the compound `O=C(Nc1ccc(C(F)(F)F)nc1)c1ccc(CN2CCCCC2)cc1`, the inhibition with A549 [1] came to 9.4%; in the series on A549 [2], 5.4%.

`N#Cc1ccc(NC(=O)c2ccc(CN3CCCCC3)cc2)cc1`: the inhibition in the series on A549 [1] was found to be 12.4%; in the series on A549 [2] it was 0%.

Turning to `CC(C)c1ccc(NC(=O)c2ccc(CN3CCCCC3)cc2)cc1`, the half-maximal effective concentration (EC50) in series [3] was 2.1 µM; in series [4], 2.87 µM. For the same compound, the inhibition came out at 67.5% in the series with A549 [1] and 93.1% in the series on A549 [2]. Besides, the selectivity ratio in series [5] turned out to be 10.

For `COC(=O)c1ccc(NC(=O)c2cccc(CN3CCCCC3)c2)cc1`, the inhibition in the series on A549 [1] was 5.9%; in the series on A549 [2], 13%.

For the compound `O=C(Nc1ccc(C(F)(F)F)c(Cl)c1)c1ccc(CN2CCCCC2)cc1`, the EC50 turned out to be 2.05 µM in series [3] and 2.34 µM in series [4]. Further, the figures for the inhibition in the series with A549 [1] and with A549 [2] were 98.5% and 99.7%, respectively. The selectivity ratio in series [5] was 9.

For `COC(=O)c1ccc2c(c1)CCCN2C(=O)c1ccc(CN2CCCCC2)cc1`, the inhibition in the series with A549 [1] came out at 0%; in the series on A549 [2] it was 25.1%.

Consider `COC(=O)c1ccc(NC(=O)c2ccc(C(=O)N3CCCCC3)cc2)cc1`, for which the inhibition in the series with A549 [1] was 0%; in the series on A549 [2] it was 12.9%.

Regarding `N#CC(c1ccc(NC(=O)c2ccc(CN3CCCCC3)cc2)cc1)C1CCCC1` (configuration not stated), the concentration giving a half-maximal response (EC50) in series [3] was 1.63 µM; in series [4] it was 0.73 µM. Besides, the inhibition with A549 [1] came to 94%; in the series on A549 [2], 96.8%. Also, the selectivity ratio in series [5] is 99.

For `O=C(Nc1ccc(C2CC2)cc1)c1ccc(CN2CCCCC2)cc1`, the values for the EC50 in series [3] and in series [4] were 2.65 µM and 4.57 µM, respectively. For the same compound, the inhibition with A549 [1] was found to be 66.2%; in the series with A549 [2] it was 74.3%. Besides, the selectivity ratio in series [5] worked out at 22.

As to `O=C(Nc1cccc(C(F)(F)F)c1)c1ccc(CN2CCCCC2)cc1`, the EC50 worked out at 1.41 µM in series [3] and 2.97 µM in series [4]. The inhibition with A549 [1] was 57.5%; in the series on A549 [2] it was 82.2%. Further, the selectivity ratio in series [5] was 15.

As to `O=C(NCCC1CCCCC1)c1ccc(CN2CCCCC2)cc1`, the concentration giving a half-maximal response (EC50) was determined as 7.74 µM in series [3] and 2.32 µM in series [4]. In addition, the inhibition in the series with A549 [1] came to 27.3%; with A549 [2], 90.9%. In series [5], the selectivity ratio stood at 25.

For the compound `CN(C)CCOc1ccc(/C(=C(/CCCl)c2ccccc2)c2ccccc2)cc1` [TOREMIFENE], the EC50 in series [4] was 0.09 µM; with Marburgvirus, 3.25 µM; in the series on Zaire ebolavirus, 0.67 µM.

On to `CC(c1ccc(C(=O)NCCOC2CCCCC2)cc1)N1CCCCC1` (configuration not stated), for which the inhibition in the series on A549 [1] is 42.5%; with A549 [2], 52.4%.

As for `CC1(C)CN(C(=O)c2ccc(CN3CCCCC3)cc2)c2ccccc21`, the EC50 in series [3] turned out to be 2.9 µM; in series [4], 2.22 µM. For the same compound, the inhibition stood at 21.4% with A549 [1] and 87.3% with A549 [2]. In series [5], the selectivity ratio is 33.

For the compound `O=C(Nc1ccc(N2CCC(F)(F)CC2)cc1)c1ccc(CN2CCCCC2)cc1`, the concentration giving a half-maximal response (EC50) is 1.88 µM in series [3] and 0.82 µM in series [4]. Moreover, the figures for the inhibition with A549 [1] and in the series with A549 [2] were 88.8% and 99.7%, respectively. The selectivity ratio in series [5] amounted to 69.

As to `O=C(c1ccc(CN2CCCCC2)cc1)N1CC2(CC2)c2ccccc21`, the inhibition turned out to be 34.4% with A549 [1] and 74.5% in the series with A549 [2].

For `COC(=O)c1ccc(NC(=O)c2ccc(CN3CCCCC3)s2)cc1`, the inhibition with A549 [1] is 27.2%; in the series with A549 [2] it was 33.8%.

Consider `O=C(c1ccc(CN2CCCCC2)cc1)N1CCc2cc(C(F)(F)F)ccc21`, for which the inhibition with A549 [1] was determined as 49.6%; in the series with A549 [2], 56.4%.

With `O=C(O)c1ccc(NC(=O)c2ccc(CN3CCCCC3)cc2)cc1`, the inhibition came out at 10.3% in the series with A549 [1] and 3.12% in the series on A549 [2].
